This is an account of results in ChEMBL document CHEMBL2331405, “Benzanilide-Biphenyl Replacement: A Bioisosteric Approach to Quinoline Carboxamide-Type ABCG2 Modulators” (ACS Med Chem Lett, 2013).

SMILES strings stand for the structures. pIC50: −log10 of the molar value.

Data set [1] is described as follows: Half life in NMRI nu/nu mouse plasma at 3 mM by RP-HPLC analysis. The format is ADME, cell-free.
For data set [2], the target named is T1, Broad substrate specificity ATP-binding cassette transporter ABCG2 (Homo sapiens, UniProt Q9UNQ0).
T1 sequence (Q9UNQ0 whole entry): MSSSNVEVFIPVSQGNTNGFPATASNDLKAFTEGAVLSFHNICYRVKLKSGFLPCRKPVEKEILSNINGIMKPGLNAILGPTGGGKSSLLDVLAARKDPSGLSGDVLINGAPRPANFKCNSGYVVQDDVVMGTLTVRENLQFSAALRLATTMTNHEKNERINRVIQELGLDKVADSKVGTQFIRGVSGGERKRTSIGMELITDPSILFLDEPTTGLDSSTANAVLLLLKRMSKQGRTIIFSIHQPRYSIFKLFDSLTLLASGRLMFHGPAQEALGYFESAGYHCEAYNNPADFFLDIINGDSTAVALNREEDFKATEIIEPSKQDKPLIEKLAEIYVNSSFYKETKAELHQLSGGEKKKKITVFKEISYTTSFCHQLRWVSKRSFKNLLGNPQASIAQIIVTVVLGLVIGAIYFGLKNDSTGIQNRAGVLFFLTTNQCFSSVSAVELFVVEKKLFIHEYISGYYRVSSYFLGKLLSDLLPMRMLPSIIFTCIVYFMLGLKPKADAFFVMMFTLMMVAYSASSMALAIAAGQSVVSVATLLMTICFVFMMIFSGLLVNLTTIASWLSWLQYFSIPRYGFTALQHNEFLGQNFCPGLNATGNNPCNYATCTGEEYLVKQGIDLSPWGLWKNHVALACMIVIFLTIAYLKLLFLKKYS
Put plainly: Inhibition of ABCG2 in human MCF7/Topo cells after 2 hrs by Hoechst 33342 microplate assay. The format is cell-based. The note with it: for inhibition (INH): human, mcf7/topo, 2 h.

Data set [3] has as its target T2, ABCG2 (Homo sapiens, UniProt Q9UNQ0).
T2 sequence (Q9UNQ0 whole entry): T1 sequence (Q9UNQ0 whole entry)
Put plainly: Inhibition of ABCG2 in human MCF7/Topo cells at 70 to 100 uM after 2 hrs by Hoechst 33342 microplate assay relative to 10 uM fumitremorgin. In kind it is cell-based. As to conditions: probe Hoechst 33342, read-out: Imax; call rule not given here.

Data set [4] addresses T3, ATP-dependent translocase ABCB1 (Homo sapiens, UniProt P08183). The data set can be described thus: Inhibition of ABCB1 in human KBV1 cells up to 100 uM after 10 mins by Calcein-AM microplate assay. As to conditions: kbv1, 10 min. The format is cell-based. Summed up: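 Microplate calcein-AM efflux assay in ABCB1-overexpressing Kb-V1 cells. Values are means ± SEM from two to three independent experiments, each run in triplicate.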

The target in data set [5] is T3, ATP-dependent translocase ABCB1. The data set can be described thus: Inhibition of ABCB1 in human KBV1 cells after 10 mins by Calcein-AM microplate assay. In kind it is cell-based.
The target in the next data set is ABCB1 (Homo sapiens, UniProt P08183). The data set can be described thus: Inhibition of ABCB1 in human KBV1 cells after 10 mins by Calcein-AM microplate assay relative to 1 uM tariquidar. The format is cell-based. As to conditions: probe calcein-AM. Put shortly:
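Microplate calcein-AM assay in ABCB1-overexpressing Kb-V1 cells. Maximal inhibition is expressed as a percentage of the maximal response to tariquidar at 1 μM. Means ± SEM come from two to three independent experiments, each run in triplicate.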

For data set [6], the target named is T2, ABCG2. The data set can be described thus: Ratio of compound IC50 to elacridar IC50 for ABCG2 in human MCF7/Topo cells after 2 hrs by Hoechst 33342 microplate assay. The format is cell-based. The note with it: probe Hoechst 33342, read-out: Ratio IC50.
The subject of another data set is Plasma. The data set can be described thus: Stability in NMRI nu/nu mouse plasma at 3 mM measured within 30 mins by RP-HPLC analysis. In kind it is ADME, cell-free. As to conditions: 0.5 h, 3000 µM.

Chain of ABCB1 (P08183 whole entry): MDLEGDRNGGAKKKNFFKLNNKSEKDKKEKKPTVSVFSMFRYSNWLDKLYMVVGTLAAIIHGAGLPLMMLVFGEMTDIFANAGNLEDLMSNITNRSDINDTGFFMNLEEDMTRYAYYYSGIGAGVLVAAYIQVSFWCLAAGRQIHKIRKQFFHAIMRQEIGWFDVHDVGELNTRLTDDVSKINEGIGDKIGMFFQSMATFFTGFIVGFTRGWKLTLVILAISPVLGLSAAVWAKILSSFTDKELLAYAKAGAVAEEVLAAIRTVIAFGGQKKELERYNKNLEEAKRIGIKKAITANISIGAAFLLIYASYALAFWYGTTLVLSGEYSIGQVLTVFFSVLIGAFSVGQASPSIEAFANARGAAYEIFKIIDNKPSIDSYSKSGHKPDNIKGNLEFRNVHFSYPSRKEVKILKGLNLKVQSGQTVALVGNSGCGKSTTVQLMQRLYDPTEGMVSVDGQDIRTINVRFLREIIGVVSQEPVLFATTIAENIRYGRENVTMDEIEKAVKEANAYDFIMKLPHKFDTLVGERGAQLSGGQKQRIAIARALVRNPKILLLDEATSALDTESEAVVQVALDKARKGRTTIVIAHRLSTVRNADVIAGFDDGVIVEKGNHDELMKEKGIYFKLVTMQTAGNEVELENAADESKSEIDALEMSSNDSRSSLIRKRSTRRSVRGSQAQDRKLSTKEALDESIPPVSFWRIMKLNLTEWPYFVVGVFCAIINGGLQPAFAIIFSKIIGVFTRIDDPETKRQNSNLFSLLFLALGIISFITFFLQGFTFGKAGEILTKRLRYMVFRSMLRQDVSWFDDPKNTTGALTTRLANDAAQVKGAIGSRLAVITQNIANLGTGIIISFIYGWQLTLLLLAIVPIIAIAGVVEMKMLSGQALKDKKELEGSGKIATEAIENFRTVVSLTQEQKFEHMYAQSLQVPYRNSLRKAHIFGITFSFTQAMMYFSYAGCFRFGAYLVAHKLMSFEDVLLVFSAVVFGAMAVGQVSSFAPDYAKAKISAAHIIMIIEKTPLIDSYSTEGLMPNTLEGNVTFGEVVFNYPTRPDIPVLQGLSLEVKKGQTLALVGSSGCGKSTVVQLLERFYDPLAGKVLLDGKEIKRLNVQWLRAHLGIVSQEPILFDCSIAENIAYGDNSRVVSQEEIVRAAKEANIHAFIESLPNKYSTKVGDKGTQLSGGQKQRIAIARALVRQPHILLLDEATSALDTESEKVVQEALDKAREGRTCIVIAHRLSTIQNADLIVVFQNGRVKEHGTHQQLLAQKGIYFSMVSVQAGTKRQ
T3 sequence (P08183 whole entry): as above

For `COCCOCCOCCOc1cc2c(cc1OC)CN(Cc1ccc(-c3ccc(C(=O)OC)c(NC(=O)c4ccc5ccccc5n4)c3)cc1)CC2`, in data set [1], the half-life at 3000 µM was 24 h. This molecule also gave a negative logarithm of the IC50 (pIC50) in data set [2] of 5.99. Moreover, the Emax at 2 h on ABCG2 [3] is 114%. The “inhibition (INH)” value in data set [4] is “Not Active”.
Turning to `COCCOCCOCCOc1cc2c(cc1OCCOCCOCCOC)CN(CCc1ccc(-c3ccc(C(=O)OC)c(NC(=O)c4ccc5ccccc5n4)c3)cc1)CC2`, the pIC50 in data set [5] is 5.22. For the same molecule, at ABCB1, the inhibition at 10 min is 50%. Also, the half-life at 3000 µM in data set [1] was 24 h. For the same molecule, in data set [2], the negative logarithm of the IC50 (pIC50) is 6.26 and the “inhibition (INH)” value is “Dose-dependent effect”. Also, the Emax at 2 h on ABCG2 [3] came out at 112%.
On to `COCCOCCOCCOc1cc2c(cc1OC)CCN(Cc1ccc(-c3ccc(C(=O)OC)c(NC(=O)c4ccc5ccccc5n4)c3)cc1)C2`, for which the pIC50 in data set [5] was 5.91; in data set [2], 6.23. In addition, the inhibition at 10 min at ABCB1 is 20%. The same molecule gave a half-life at 3000 µM in data set [1] of 24 h. In data set [2], the “inhibition (INH)” value is reported as “Dose-dependent effect”. For the same molecule, the Emax at 2 h on ABCG2 [3] worked out at 109%.
In turn, `COC(=O)c1ccc(-c2ccc(CCN3CCc4cc(OC)c(OC)cc4C3)cc2)cc1NC(=O)c1ccc2ccccc2n1` gave a half-life at 3000 µM in data set [1] of 24 h. In data set [2], this molecule showed a pIC50 of 5.49. The Emax at 2 h at ABCG2 [3] worked out at 126%. For the same molecule, the “inhibition (INH)” value in data set [4] is recorded as “Not Active”.
In data set [1], `COC(=O)c1ccc(-c2ccc(CCN3CCc4ccccc4C3)cc2)cc1NC(=O)c1ccc2ccccc2n1` gave a half-life at 3000 µM of 24 h. The same molecule gave a negative logarithm of the IC50 (pIC50) in data set [2] of 5.96. Besides, at ABCG2 [3], the Emax at 2 h was 90%. Besides, the “inhibition (INH)” value in data set [4] is “Not Active”.
With `COc1cc2c(cc1OC)CN(CCc1ccc(NC(=O)c3cccc4c(=O)c5cccc(OC)c5[nH]c34)cc1)CC2`, on ABCG2 [3], the Emax at 2 h worked out at 63%.
As for `COc1cc2c(cc1OC)CN(CCc1ccc(NC(=O)c3cc(OC)c(OC)cc3NC(=O)c3cnc4ccccc4c3)cc1)CC2`, the “inhibition (INH)” value in data set [2] was “Dose-dependent effect”. In addition, on ABCG2 [3], the Emax at 2 h amounted to 69%. Further, the selectivity ratio at 2 h on ABCG2 [6] amounted to 4.
Consider `COCCOCCOCCOc1cc2c(cc1OC)CCN(CCc1ccc(-c3ccc(C(=O)OC)c(NC(=O)c4ccc5ccccc5n4)c3)cc1)C2`, for which the pIC50 was 5.27 in data set [5] and 6.12 in data set [2]. In addition, on ABCB1, the inhibition at 10 min was 50%. The molecule further gave a half-life at 3000 µM in data set [1] of 24 h. Also, the Emax at 2 h on ABCG2 [3] turned out to be 98%.
Consider `COc1ccc2c3c([nH]c2c1)[C@H](CC(C)C)N1C(=O)[C@H](CCC(=O)OC(C)(C)C)NC(=O)[C@@H]1C3`, for which the “inhibition (INH)” value in data set [4] was “Not Active”.
The molecule `COC(=O)c1ccc(-c2ccc(CN3CCc4cc(OC)c(OC)cc4C3)cc2)cc1NC(=O)c1ccc2ccccc2n1` showed a half-life at 3000 µM in data set [1] of 24 h. Besides, the pIC50 in data set [2] was 6.03. In addition, the Emax at 2 h at ABCG2 [3] was 87%. Further, the “inhibition (INH)” value in data set [4] was “Not Active”.
As for `COC(=O)c1ccc(-c2ccc(CN3CCc4cc(OC)c(OC)cc4C3)cc2)cc1NC(=O)c1ccc2ncccc2c1`, the results for the pIC50 in data set [5] and in data set [2] were 4.96 and 5.81, respectively. This molecule gave a half-life at 3000 µM in data set [1] of 24 h. In addition, on ABCG2 [3], the Emax at 2 h amounted to 92%.
Consider `COC(=O)c1ccc(-c2ccc(CN3CCc4ccccc4C3)cc2)cc1NC(=O)c1ccc2ncccc2c1`, for which the pIC50 in data set [5] is 5.35; in data set [2], 6.19. Also, in data set [1], the half-life at 3000 µM is 24 h. Further, the Emax at 2 h at ABCG2 [3] stood at 94%.
Turning to `COCCOCCOCCOc1cc2c(cc1OC)CN(Cc1ccc(-c3ccc(C(=O)OC)c(NC(=O)c4ccc5ncccc5c4)c3)cc1)CC2`, the figures for the pIC50 in data set [5] and in data set [2] were 4.74 and 6.63, respectively. In data set [1], this molecule showed a half-life at 3000 µM of 24 h. Further, the Emax at 2 h on ABCG2 [3] is 67%.
In turn, `COc1ccc2c3c([nH]c2c1)[C@H](C=C(C)C)N1C(=O)[C@@H]2CCCN2C(=O)[C@@H]1C3` [FUMITREMORGIN] gave a negative logarithm of the IC50 (pIC50) in data set [2] of 6.14. The Emax at 2 h at ABCG2 [3] came to 100%.
Consider `COC(=O)c1ccc(C(=O)Nc2ccc(CCN3CCc4cc(OC)c(OC)cc4C3)cc2)cc1NC(=O)c1ccc2ccccc2n1`, for which, in the data set on Plasma, the Stability result is “Unstable”. In data set [1], this molecule showed a half-life at 3000 µM of 0.167 h. In addition, in data set [2], the pIC50 is 7.19 and the “inhibition (INH)” value is listed as “Dose-dependent effect”. At ABCG2 [3], the Emax at 2 h is 63%.
Molecule `COC(=O)c1ccc(-c2ccc(CN3CCc4ccccc4C3)cc2)cc1NC(=O)c1ccc2ccccc2n1` showed a half-life at 3000 µM in data set [1] of 24 h. Moreover, the pIC50 in data set [2] was 5.84. At ABCG2 [3], the Emax at 2 h came to 85%. Also, the “inhibition (INH)” value in data set [4] is given as “Not Active”.
As to `COCCOCCOCCOc1cc2c(cc1OCCOCCOCCOC)CN(Cc1ccc(-c3ccc(C(=O)OC)c(NC(=O)c4ccc5ccccc5n4)c3)cc1)CC2`, in data set [1], the half-life at 3000 µM is 24 h. This molecule also gave a pIC50 in data set [2] of 6.08. The Emax at 2 h at ABCG2 [3] worked out at 103%. Besides, the “inhibition (INH)” value in data set [4] is reported as “Not Active”.
Turning to `COCCOCCOCCOc1cc2c(cc1OC)CCN(CCc1ccc(NC(=O)c3ccc(C(=O)OC)c(NC(=O)c4ccc5ccccc5n4)c3)cc1)C2`, in the data set on Plasma, the Stability entry is recorded as “Unstable”. Further, the half-life at 3000 µM in data set [1] turned out to be 0.167 h.

For orientation: half-life means the time in which the quantity being followed falls by half. As usually defined, the pIC50 is the IC50 on a negative log10 scale, so that one unit is a factor of ten. By inhibition is commonly meant the change of the read-out against control, counted positive when it falls.
